In ChEMBL document CHEMBL4406846, “Development of novel multipotent compounds modulating endocannabinoid and dopaminergic systems” (Eur J Med Chem, 2019):
Converted amounts (≈) assume the structure as drawn. The source made the active and inactive calls. The calls are words filed in the database; no cut-off is given here.

How the values were obtained:
[1] = molecular target: T1, Fatty-acid amide hydrolase 1 (Mus musculus, UniProt O08914); assay: Inhibition of FAAH in mouse brain membranes assessed as inhibitory constant using [14C]-AEA as substrate incubated for 15 mins by scintillation counting method; format: cell membranes
T1 sequence (O08914 whole entry): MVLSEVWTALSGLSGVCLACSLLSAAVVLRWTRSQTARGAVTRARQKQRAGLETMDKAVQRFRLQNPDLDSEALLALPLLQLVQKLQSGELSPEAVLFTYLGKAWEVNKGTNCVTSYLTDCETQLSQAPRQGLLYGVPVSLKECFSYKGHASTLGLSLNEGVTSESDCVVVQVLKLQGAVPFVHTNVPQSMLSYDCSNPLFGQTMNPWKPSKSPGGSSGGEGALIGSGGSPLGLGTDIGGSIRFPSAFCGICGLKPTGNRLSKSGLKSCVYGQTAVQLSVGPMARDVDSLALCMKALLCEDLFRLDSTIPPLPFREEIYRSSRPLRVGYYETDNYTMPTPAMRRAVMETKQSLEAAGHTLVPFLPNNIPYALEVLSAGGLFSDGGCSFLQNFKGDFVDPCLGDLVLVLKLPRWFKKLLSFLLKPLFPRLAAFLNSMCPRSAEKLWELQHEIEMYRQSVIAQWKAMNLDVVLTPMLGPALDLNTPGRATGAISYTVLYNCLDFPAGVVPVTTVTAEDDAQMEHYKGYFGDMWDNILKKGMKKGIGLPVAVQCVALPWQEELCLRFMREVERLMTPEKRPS
In short: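 Mouse brain incubated with 10 μM [¹⁴C]AEA at 37 °C for 15 min, pH 9.0, compound added to the medium. Stopped with chloroform/methanol 2:1; [¹⁴C]ethanolamine released into the aqueous phase measured. Mean of at least three experiments.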

[2] = molecular target: T1, Fatty-acid amide hydrolase 1; assay: Inhibition of FAAH in mouse brain membranes using [14C]-AEA as substrate incubated for 15 mins by scintillation counting method; format: cell membranes
[3] = molecular target: Voltage-gated inwardly rectifying potassium channel KCNH2 (Homo sapiens, UniProt Q12809); assay: Inhibition of human ERG expressed in HEK293 cells […] by patch clamp assay; format: cell-based
Chain of Voltage-gated inwardly rectifying potassium channel KCNH2 (Q12809 whole entry): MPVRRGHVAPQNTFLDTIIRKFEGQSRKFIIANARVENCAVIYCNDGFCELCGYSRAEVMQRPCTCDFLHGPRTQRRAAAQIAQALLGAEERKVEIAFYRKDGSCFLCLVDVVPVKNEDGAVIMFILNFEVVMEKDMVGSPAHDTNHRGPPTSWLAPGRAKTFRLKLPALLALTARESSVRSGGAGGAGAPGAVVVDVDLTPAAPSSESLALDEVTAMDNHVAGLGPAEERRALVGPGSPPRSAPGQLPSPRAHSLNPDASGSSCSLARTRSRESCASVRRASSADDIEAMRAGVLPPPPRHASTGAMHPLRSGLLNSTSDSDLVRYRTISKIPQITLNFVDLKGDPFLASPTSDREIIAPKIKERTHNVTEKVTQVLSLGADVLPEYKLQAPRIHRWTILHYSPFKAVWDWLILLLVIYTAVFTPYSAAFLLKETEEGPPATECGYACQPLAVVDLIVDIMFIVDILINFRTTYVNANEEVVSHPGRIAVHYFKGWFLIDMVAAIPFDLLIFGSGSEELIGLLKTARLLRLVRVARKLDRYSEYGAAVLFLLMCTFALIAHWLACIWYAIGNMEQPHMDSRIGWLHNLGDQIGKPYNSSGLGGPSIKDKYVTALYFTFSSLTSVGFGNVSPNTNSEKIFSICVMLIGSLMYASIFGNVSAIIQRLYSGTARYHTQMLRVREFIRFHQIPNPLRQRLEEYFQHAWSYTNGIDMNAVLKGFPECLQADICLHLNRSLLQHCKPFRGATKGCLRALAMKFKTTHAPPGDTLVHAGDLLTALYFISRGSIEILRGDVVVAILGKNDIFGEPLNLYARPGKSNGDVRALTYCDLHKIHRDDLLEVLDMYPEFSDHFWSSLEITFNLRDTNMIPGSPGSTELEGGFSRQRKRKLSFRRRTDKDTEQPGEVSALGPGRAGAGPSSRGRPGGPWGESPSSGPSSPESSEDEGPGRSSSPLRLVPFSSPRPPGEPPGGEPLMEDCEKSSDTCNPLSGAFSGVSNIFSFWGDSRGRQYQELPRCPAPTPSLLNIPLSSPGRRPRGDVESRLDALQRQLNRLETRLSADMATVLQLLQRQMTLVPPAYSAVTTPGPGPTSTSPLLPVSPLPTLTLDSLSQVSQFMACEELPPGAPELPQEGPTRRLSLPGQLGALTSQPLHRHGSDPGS
In short: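 HEK293 cells stably expressing hERG under a tetracycline-inducible promoter (10 μg/mL tetracycline for 24, 48 or 72 h). Automated patch clamp, tail current; 0.1, 1 and 10 μM in 0.1% DMSO after 3 min vehicle, 5 min exposure. Residual current vs vehicle gives % inhibition; IC50 estimated; at least two cells.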

[4] = molecular target: D(3) dopamine receptor (Homo sapiens, UniProt P35462); assay: Displacement of [3H]-spiperone from human D3 receptor expressed in CHO cells co-expressing Galpha16 incubated for 120 mins by liquid scintillation counting method; format: cell-based
Chain of D(3) dopamine receptor (P35462 whole entry): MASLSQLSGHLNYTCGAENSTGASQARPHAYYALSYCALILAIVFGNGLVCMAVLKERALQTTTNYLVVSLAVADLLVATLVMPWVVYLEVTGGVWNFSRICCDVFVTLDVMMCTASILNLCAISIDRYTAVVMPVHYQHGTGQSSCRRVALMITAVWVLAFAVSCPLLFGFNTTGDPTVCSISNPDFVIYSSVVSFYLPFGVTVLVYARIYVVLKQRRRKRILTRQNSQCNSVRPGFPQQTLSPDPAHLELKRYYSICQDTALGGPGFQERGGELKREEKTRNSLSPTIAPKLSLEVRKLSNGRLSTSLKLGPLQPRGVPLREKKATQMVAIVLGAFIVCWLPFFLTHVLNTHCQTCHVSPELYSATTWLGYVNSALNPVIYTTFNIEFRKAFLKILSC

[5] = molecular target: D(2) dopamine receptor (Homo sapiens, UniProt P14416); assay: Displacement of [3H]-spiperone from human D2 receptor expressed in CHO cells co-expressing Galpha16 incubated for 120 mins by liquid scintillation counting method; format: cell-based
Chain of D(2) dopamine receptor (P14416 whole entry): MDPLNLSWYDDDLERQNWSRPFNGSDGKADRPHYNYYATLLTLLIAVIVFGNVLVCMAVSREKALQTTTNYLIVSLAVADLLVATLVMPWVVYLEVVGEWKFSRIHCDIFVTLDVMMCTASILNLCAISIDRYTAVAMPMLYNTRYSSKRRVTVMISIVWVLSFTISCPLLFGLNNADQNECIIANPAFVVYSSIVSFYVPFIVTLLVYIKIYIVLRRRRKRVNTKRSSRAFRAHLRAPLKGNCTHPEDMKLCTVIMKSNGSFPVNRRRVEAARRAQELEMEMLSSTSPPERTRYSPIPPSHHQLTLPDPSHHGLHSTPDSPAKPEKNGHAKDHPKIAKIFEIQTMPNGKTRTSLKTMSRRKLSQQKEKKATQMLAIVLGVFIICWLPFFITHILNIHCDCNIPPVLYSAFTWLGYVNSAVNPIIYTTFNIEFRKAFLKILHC
In short: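 Membranes from CHO cells expressing hD2 with Gα16; 2 μg protein/well, 0.08 nM [³H]-spiperone final, 23 °C for 120 min. Stopped by rapid filtration on PEI-soaked GF/B filters, bound radioactivity counted; Ki by Cheng-Prusoff; at least three experiments.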

[6] = Metabolic stability in rat liver microsomes assessed as apparent decay constant at 5 uM incubated for 60 mins by UV-Vis spectrophotometry; format: ADME, Microsome; settings: 1 h
[7] = Metabolic stability in rat liver microsomes assessed as half life at 5 uM incubated for 60 mins by UV-Vis spectrophotometry; format: ADME, Microsome
[8] = tested on: NIH3T3; assay: Cytotoxicity against mouse NIH/3T3 cells assessed as cell viability incubated for 24 hrs by neutral red uptake based assay; settings: NIH3T3, 24 h
In short: (§1)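 NIH3T3 or U-373-MG cells grown in DMEM with 10% FCS at 37 °C, 5% CO2; compound from DMSO stock diluted in complete medium, 4–100 μM, 24 h. Viability by Neutral Red Uptake (3 h NR loading, acetic acid/ethanol extraction, A540), normalised to % control; IC50 reported. Three experiments in six replicates, Student's t test.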

[9] = tested on: IMR-32; assay: Cytotoxicity against human IMR32 cells at 0.1 to 50 uM incubated for 24 hrs by LDH release assay; format: cell-based; settings: imr-32, 24 h
In short: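 IMR 32 cells exposed 24 h to 0.1, 0.5, 1, 5, 10 and 50 μM; LDH release expressed as percent of maximal release from Triton X-100-treated cells (100%). Samples run at least in triplicate, mean ± SD.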

[10] = Chemical stability of compound in DMSO assessed as remaining compound at pH 3 incubated for 24 hrs by HPLC/UV/DAD analysis; format: physicochemical; settings: read-out: Stability
In short: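 Samples at 250 μM (2.5% DMSO) in 50 mM acetic acid, pH 3.0, held 24 h at 25 °C. HPLC/UV/DAD peak area at 254 nm after 24 h divided by area at T0 × 100; triplicate average.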

[11] = tested on: U373 MG; assay: Cytotoxicity against human U373MG cells assessed as cell viability incubated for 24 hrs by neutral red uptake based assay; design: species or system U-373MG ATCC; in short: as §1
[12] = Metabolic stability in rat liver microsomes assessed as intrinsic clearance at 5 uM incubated for 60 mins by UV-Vis spectrophotometry; format: ADME, Microsome; settings: read-out: CLH
[13] = tested on: IMR-32; assay: Antiinflammatory activity in human IMR32 cells assessed as reduction in LPS-induced NF-kappaB-DNA binding at 0.5 and 1 uM preincubated for 24 hrs followed by LPS stimulation and measured after 30 mins by immunoblot analysis; format: functional, cell-based
[14] = Metabolic stability in human liver microsomes assessed as intrinsic clearance at 5 uM incubated for 60 mins by UV-Vis spectrophotometry; format: ADME, Microsome; settings: read-out: CLH
[15] = tested on: IMR-32; assay: Antiinflammatory activity in human IMR32 cells assessed as reduction in LPS-induced NF-kappaB-DNA binding at 0.5 and 1 uM preincubated for 24 hrs followed by LPS stimulation and measured after 30 mins by ELISA; format: functional, cell-based
In short: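 IMR 32 cells pre-treated 24 h at 0.5 and 1 μM, then challenged with 100 μg/mL LPS for 30 min; NF-κB p65 binding of nuclear extracts to the DNA consensus sequence measured. Mean ± SEM of 3 independent experiments.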

[16] = Solubility of compound in DMSO at pH 3 incubated for […] by HPLC/UV/DAD analysis; format: physicochemical
In short: (§2)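 10 mM DMSO stock diluted to 250 μM (2.5% DMSO) in 50 mM acetic acid (pH 3.0) or 50 mM PBS (pH 7.4). Shaken 24 h at 25 °C, filtered, diluted 1:2 and quantified by HPLC-UV at 254 nm against a 250 μM standard; triplicate average.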

[17] = Retention time of compound in human liver microsomes incubated for 30 mins by HPLC analysis; format: ADME, Microsome; settings: 0.5 h
[18] = Metabolic stability in human liver microsomes assessed as apparent decay constant at 5 uM incubated for 60 mins by UV-Vis spectrophotometry; format: ADME, Microsome; settings: 1 h
[19] = Metabolic stability in human liver microsomes assessed as half life at 5 uM incubated for 60 mins by UV-Vis spectrophotometry; format: ADME, Microsome
[20] = Solubility of compound in DMSO at pH 7.4 incubated for […] by HPLC/UV/DAD analysis; format: physicochemical; in short: as §2
[21] = molecular target: T2, Monoglyceride lipase (Mus musculus) (UniProt O35678); assay: Inhibition of MAGL in mouse brain assessed as release of [3H]glycerol using [3H]-2-OG as substrate incubated for 30 mins by scintillation counting method; format: tissue-based
T2 sequence (whole entry): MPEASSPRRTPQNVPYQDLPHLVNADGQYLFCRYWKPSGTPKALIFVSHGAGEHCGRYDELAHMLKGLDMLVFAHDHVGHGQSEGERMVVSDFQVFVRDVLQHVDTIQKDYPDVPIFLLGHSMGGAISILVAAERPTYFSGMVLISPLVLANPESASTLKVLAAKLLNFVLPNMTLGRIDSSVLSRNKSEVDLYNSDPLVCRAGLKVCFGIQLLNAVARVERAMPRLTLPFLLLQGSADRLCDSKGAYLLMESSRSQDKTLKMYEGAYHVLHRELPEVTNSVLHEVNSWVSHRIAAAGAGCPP
In short: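 Mouse brain homogenised in 50 mM sodium phosphate pH 8.0 with 0.32 M sucrose, spun sequentially up to 100,000×g. Final supernatant incubated with 10 μM [³H]2-OG at 37 °C for 30 min; stopped with chloroform/methanol and aqueous [³H]glycerol scintillation-counted.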

[22] = molecular target: Cannabinoid receptor 1 (Mus musculus) (UniProt P47746); assay: Displacement of [3H]CP55, 940 from mouse brain membrane CB1 receptor
Chain of Cannabinoid receptor 1 (Mus musculus) (P47746 whole entry): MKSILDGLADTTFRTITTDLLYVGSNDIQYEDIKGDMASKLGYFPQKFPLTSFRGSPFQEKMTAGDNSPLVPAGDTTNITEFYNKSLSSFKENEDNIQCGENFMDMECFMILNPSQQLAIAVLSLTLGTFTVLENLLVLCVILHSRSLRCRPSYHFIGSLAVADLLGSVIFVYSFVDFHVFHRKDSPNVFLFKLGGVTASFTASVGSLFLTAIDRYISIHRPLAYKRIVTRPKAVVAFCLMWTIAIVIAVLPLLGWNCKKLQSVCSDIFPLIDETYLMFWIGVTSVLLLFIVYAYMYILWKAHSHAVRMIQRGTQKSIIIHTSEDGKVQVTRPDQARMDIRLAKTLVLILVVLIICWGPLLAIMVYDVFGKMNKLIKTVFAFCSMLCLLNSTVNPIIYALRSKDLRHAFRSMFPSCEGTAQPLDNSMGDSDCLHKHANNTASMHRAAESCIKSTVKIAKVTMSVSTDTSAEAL
In short: (§3)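 Mouse brain membrane fraction (18000×g pellet) in 50 mM Tris-HCl, 2 mM Tris-EDTA, 3 mM MgCl2, pH 7.4. Rapid filtration binding with the agonist [³H]CP55,940; nonspecific binding defined with 1 μM unlabelled agonist; compound added directly to the incubation.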

[23] = molecular target: Cannabinoid receptor 2 (Mus musculus) (UniProt P47936); assay: Displacement of [3H]CP55, 940 from mouse brain membrane CB2 receptor; in short: as §3
Chain of Cannabinoid receptor 2 (Mus musculus) (P47936 whole entry): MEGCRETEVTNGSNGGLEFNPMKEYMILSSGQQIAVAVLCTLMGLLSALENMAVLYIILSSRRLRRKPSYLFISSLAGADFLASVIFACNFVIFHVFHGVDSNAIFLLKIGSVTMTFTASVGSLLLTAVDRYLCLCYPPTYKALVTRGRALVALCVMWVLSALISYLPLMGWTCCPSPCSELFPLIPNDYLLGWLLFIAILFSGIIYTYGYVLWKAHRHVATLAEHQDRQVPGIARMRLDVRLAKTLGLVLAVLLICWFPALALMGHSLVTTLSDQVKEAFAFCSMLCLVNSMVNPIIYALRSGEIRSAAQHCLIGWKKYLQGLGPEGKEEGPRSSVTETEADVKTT

[24] = Mutagenicity in Salmonella typhimurium TA100 assessed as number of revertants in presence of liver S9 fraction at 5 to 230 uM incubated for 2 days by AMES test; format: toxicity, subcellular; settings: salmonella enterica subsp. enterica serovar typhimurium, s9, 48 h
[25] = Mutagenicity in Salmonella typhimurium TA98 assessed as number of revertants at 5 to 230 uM incubated for 2 days by AMES test; format: toxicity; settings: salmonella enterica subsp. enterica serovar typhimurium, 48 h
[26] = Mutagenicity in Salmonella typhimurium TA98 assessed as number of revertants in presence of liver S9 fraction at 5 to 230 uM incubated for 2 days by AMES test; format: toxicity, subcellular; settings: salmonella enterica subsp. enterica serovar typhimurium, s9, 48 h
[27] = Mutagenicity in Salmonella typhimurium TA100 assessed as number of revertants at 5 to 230 uM incubated for 2 days by AMES test; format: toxicity; settings: salmonella enterica subsp. enterica serovar typhimurium, 48 h

SMILES: Cc1cc(C(N)=O)c(-c2cccc(OC(=O)NCCN3CCN(c4ccccc4)CC3)c2)n1C
- Ki [1]: 46 nM
- IC50 [2]: 175 nM

SMILES: Cc1cc(C(N)=O)c(-c2cccc(OC(=O)NCCN3CCN(c4ccccc4)CC3)c2)s1
- Ki [1]: 6.88 nM
- IC50 [3]: 280 nM
- IC50 [2]: 26 nM
- Ki [4]: 148 nM
- Ki [5]: 214 nM

SMILES: Cn1c(C(N)=O)ccc1-c1cccc(OC(=O)NCCN2CCN(c3ccccc3)CC2)c1
- Ki [1]: 203 nM
- IC50 [3]: 6400 nM
- IC50 [2]: 791 nM
- Ki [4]: 76 nM
- Ki [5]: 56 nM

SMILES: NC(=O)c1ccn(-c2cccc(OC(=O)NCCCN3CCN(c4ccccc4)CC3)c2)c1
- Ki [1]: 25 nM
- IC50 [3]: 3500 nM
- IC50 [2]: 94 nM
- Ki [4]: 34 nM
- Ki [5]: 66 nM

SMILES: Cc1cc(C(N)=O)c(-c2cccc(OC(=O)NCCN3CCN(c4ccccc4)CC3)c2)[nH]1
- Ki [1]: 50 nM
- IC50 [2]: 195 nM

SMILES: NC(=O)c1cn(-c2cccc(OC(=O)NCCN3CCN(c4ccccc4)CC3)c2)nn1
- Ki [1]: 194 nM
- IC50 [2]: 757 nM

SMILES: NC(=O)c1ccn(-c2cccc(OC(=O)NCCCCCCc3ccccc3)c2)c1
- K [6]: 0.01379 ×10⁻¹ /min
- half-life at 5 µM [7]: 50.3 min
- IC50 [8]: 75000 nM
- Activity [9]: Non-Toxic
- remaining at 24 h [10]: 92.1%
- IC50 [11]: 50000 nM
- microsomal CLint at 5 µM [12]: 23.4 µL/min/mg
- Activity [13]: Active
- microsomal CLint at 5 µM [14]: 41.6 µL/min/mg
- Activity [15]: Active
- solubility [16]: 465 µM (≈ 189 µg/mL)
- Retention_time [17]: 13.72 min
- K [18]: 0.02496 ×10⁻¹ /min
- half-life at 5 µM [19]: 27.8 min

SMILES: Cc1cc(C(N)=O)c(-c2cccc(OC(=O)NCCN3CCN(c4ccccc4)CC3)c2)o1
- K [6]: 0.03482 ×10⁻¹ /min
- half-life at 5 µM [7]: 19.9 min
- Ki [1]: 0.23 nM
- IC50 [8]: 68000 nM
- Activity [9]: Non-Toxic
- remaining at 24 h [10]: 99.9%
- IC50 [11]: 23000 nM
- microsomal CLint at 5 µM [12]: 59.2 µL/min/mg
- IC50 [3]: < 100 nM
- pIC50 ([3]; hek293): > 7
- solubility [20]: 2 µM (≈ 0.897 µg/mL)
- inhibition [21]: inactive
- IC50 [2]: 0.89 nM
- Activity [13]: Active
- Ki [4]: 105 nM
- microsomal CLint at 5 µM [14]: 47.4 µL/min/mg
- Activity [15]: Active
- inhibition [22]: inactive
- Ki [5]: 138 nM
- inhibition [23]: inactive
- solubility [16]: 991 µM (≈ 444 µg/mL)
- Retention_time [17]: 9.004 min
- K [18]: 0.02842 ×10⁻¹ /min
- half-life at 5 µM [19]: 24.4 min

SMILES: NC(=O)c1ccn(-c2cccc(OC(=O)NCCN3CCN(c4ccccc4)CC3)c2)c1
- Activity [24]: Non-Toxic
- Activity [25]: Non-Toxic
- Ki [1]: 16 nM
- Activity [26]: Non-Toxic
- IC50 [8]: 5000 nM
- IC50 [3]: 5300 nM
- inhibition [21]: inactive
- IC50 [2]: 58 nM
- Ki [4]: 105 nM
- inhibition [22]: inactive
- Ki [5]: 186 nM
- inhibition [23]: inactive
- Activity [27]: Non-Toxic

SMILES: Cc1cc(C(N)=O)c(-c2cccc(OC(=O)NCCCN3CCN(c4ccccc4)CC3)c2)o1
- Ki [1]: 16 nM
- IC50 [3]: 1100 nM
- IC50 [2]: 62 nM
- Ki [4]: 19 nM
- Ki [5]: 29 nM

SMILES: NC(=O)c1ccn(-c2cccc(NC(=O)NCCN3CCN(c4ccccc4)CC3)c2)c1
- Ki [1]: 420 nM
- IC50 [2]: 1600 nM
